Assay outcomes: PubChem BioAssay, several laboratories
AP complement: orthogonal test for alternative complement pathway inhibitors; Human serum alternative complement pathway, LPS-coated ELISA, C3 deposition; tested in compound mixtures; actives 0.08% (n = 62,000); inhibition, % at 5 µM; AID 1235;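 active means inhibition above 30% in each of the two pooled mixtures holding the compound, so the lower value exceeds 30%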;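 further: 0% = serum in Mg-EGTA without compound and 100% = EDTA serum blank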
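Test system: human serum complement alternative pathway, C3 deposition onto LPS / Medium: Mg2+-EGTA GVB++ buffer containing human serum at 1:15 dilution / Probe or stimulus: Plate-bound LPS / Times: 1 h at 37 °C / Signal: ELISA with HRP anti-human C3 antibody, TMB substrate, absorbance 450 nm / Measure: percent inhibition / Repeats: two pool placements per compound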
M1 antagonist: M1 muscarinic receptor (rat) antagonism; P08482; CHO-M1 cells, Fluo-4 calcium, ACh EC80 antagonist mode; active compounds read low; B-score at 10 µM; actives 3.4% (n = 64,000); AID 628;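 active means calcium fluorescence response, raw or row-and-column corrected B-score, differing from the plate sample mean either way at a set confidence level, mostly lower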
Target sequence (P08482 whole entry, looked up): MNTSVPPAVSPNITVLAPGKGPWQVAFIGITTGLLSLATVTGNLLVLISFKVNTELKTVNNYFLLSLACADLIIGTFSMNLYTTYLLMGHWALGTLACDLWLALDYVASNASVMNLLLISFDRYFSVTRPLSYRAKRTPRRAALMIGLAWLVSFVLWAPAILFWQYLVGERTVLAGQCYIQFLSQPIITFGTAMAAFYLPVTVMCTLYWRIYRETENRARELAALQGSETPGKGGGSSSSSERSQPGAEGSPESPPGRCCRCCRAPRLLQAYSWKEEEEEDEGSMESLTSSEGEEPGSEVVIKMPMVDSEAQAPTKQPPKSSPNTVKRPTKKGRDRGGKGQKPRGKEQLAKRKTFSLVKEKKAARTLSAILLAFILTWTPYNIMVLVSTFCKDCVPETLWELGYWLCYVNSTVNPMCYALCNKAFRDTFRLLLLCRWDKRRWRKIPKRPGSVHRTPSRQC
D1 allo mod: allosterically modulates the human D1 dopamine receptor. actives 5.9% (n = 58,000). P21728. HEK293 D1, CRE-luciferase, dopamine EC30 potentiation; actives deviate in either direction. B-score at 10 µM;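 active means luminescence count or its row- and column-corrected plate score outside the 99.7% band of the plate's sample wells, on either side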
mHtt clearance: compounds clearing mutant huntingtin protein. HeLa Exon1htt(103Q)mCFP, aggregate imaging; zero = plate's median compound well. inhibition, % at 1.5 µM. actives 0.42% (n = 47,000);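 active means inhibition of aggregate fluorescence above about 70%, also judged a hit by eye on the cell image, limit read from the data, passing the limit was not always enough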;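 further: cells exposed to compound for three days before fixation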
M1 agonist: M1 muscarinic receptor agonism; CHO-M1 cells, Fluo-4 calcium fluorescence, agonist mode; active compounds read high; B-score at 10 µM; AID 626; actives 3% (n = 64,000);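 active means fluorescence rise, raw or as B-score row- and column-corrected plate score, outside the 99.7% band of its plate's samples, either direction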
* = called active by the depositor; . = no result shown. An excerpt weighted towards active compounds, which were near 9% of everything screened.

SMILES	AP complement	M1 antagonist	D1 allo mod	mHtt clearance	M1 agonist
c1nc(NCCN2CCOCC2)c2sc3nc(N4CCOCC4)c4c(c3c2n1)CCC4	10	-1.5	6.8*	.	1.7
CCOC(=O)c1sc2nccc(N(C)C)c2c1N=CNOC	.	.	.	73*	.
COc1cccc(OCC(O)CN2C(C)CCCC2C)c1 (centres undefined)	10	-0.31	0.58	9	0.18
Cc1nc2ccccc2n1CC(O)Cn1c(C(F)(F)F)nc2ccccc21 (centres undefined)	14	-0.071	-0.47	.	0.42
CC(=O)Nc1ccc(S(=O)(=O)NC2=NCN(CCOC(=O)c3ccccc3)CN2)cc1	6	0.32	-5.2*	8	-0.75
CN(C)CCCNC(=O)C1CCNCC1	10	-0.08	-3*	.	-0.018
CC1(c2ccc(OC(F)F)cc2)NC(=O)N(CC(=O)Nc2ccc3c(c2)OCO3)C1=O (centres undefined)	-7	0.25	0.8	.	23*
CN=c1scc(C)n1/N=C/c1ccc2c(c1)OCO2	9	-0.11	-3.2*	50	0.8
CN(C)CCCOC(=O)c1ccccc1Cl	.	.	.	73*	.
c1cn(-c2ncnc3sc4c(c23)CCCC4)cn1	6	0.55	4.3	45	-0.31
C=CCNc1nc2c(c(=O)n(C)c(=O)n2C)n1CC(=C)C	9	0.078	-0.015	.	-2.1
COc1ccc(Cn2c(C)nc3c(c2=O)c2nc4ccccc4nc2n3Cc2ccco2)cc1	11	0.19	7.6*	.	-0.83
Cc1sc(NC(=O)c2ccco2)nc1-c1ccccc1	.	.	.	36	.
CCn1ncc(C2=NOC(C(=O)Nc3c(C)n(C)n(-c4ccccc4)c3=O)C2)c1C (centres undefined)	-1	0.35	0.38	23	-0.28
CCOC(=O)c1ccc(NC(=O)CSc2nnnn2CCCO)cc1	10	1.8*	-1.1	-351	0.033
Cc1ccc(NC(=S)NC(NC(=O)c2ccccc2C)C(Cl)(Cl)Cl)c(C)c1 (centres undefined)	.	.	.	-6	.
O=P(O)(CN1CCCCC1)C1CCCCC1O (centres undefined)	17	-0.21	-0.27	.	0.24
Cc1ccc2nc(NC(=O)c3cccs3)sc2c1	11	1	-2.8	.	0.91
COc1ccc2nc(-c3ccccc3)[nH]c2c1	-32	0.77	-5.3*	.	0.5
Cc1cccc(C)c1OCCCCc1c(C)n[nH]c1C	-1	-0.85	-0.55	-13	0.14
Cc1occc(=O)c1OC(=O)Nc1ccccc1	.	-0.13	.	40	-1.8
Cc1cc2c(s1)CCCCC(=O)N2	4	0.92	-0.17	-19	0.047
CCCCOC(=O)c1ccc(NC(=O)C2CCCO2)cc1 (centres undefined)	18	0.033	0.15	.	0.096
COc1ccccc1NC(=O)c1ccc(NS(=O)(=O)c2c(C)noc2C)cc1	18	-0.39	0.036	.	0.33
O=C(Nc1ccc(-c2nc3cccnc3s2)cc1)c1ccco1	6	-0.79	-5*	.	0.23
SMILES	AP complement	M1 antagonist	D1 allo mod	mHtt clearance	M1 agonist
O=C(Cn1c(-c2ccccc2)noc1=O)NCc1ccccc1	9	-0.077	-0.0061	.	0.19
CCN(CC)c1nc(N)nc(N(c2ccccc2)c2ccccc2)n1	.	.	.	10	.
O=C(c1ccco1)N1CCN(c2ncccn2)CC1	23	0.64	.	.	0.7
CCOc1cc(N2CCOCC2)c(OCC)cc1NC(=O)c1nc2nccc(C)n2n1	5	-0.12	-0.39	.	4.9*
CCn1c(COc2ccc(Cl)cc2)nnc1SCc1nc2ccccc2[nH]1	.	.	.	2	.
COc1ccc2nc(SCC(=O)NC(C)(C)C)[nH]c2c1	15	-0.014	-2.1*	.	-0.17
O=c1cc(CN2CCN(Cc3ccccc3)CC2)c2cc(Cl)ccc2o1	22	-0.62	-4.2*	7	0.39
CC(C)(C)C(=O)Cn1c(=N)n(Cc2ccccc2)c2ccccc21	-2	-0.47	-3.3*	.	-1.4
COc1ccc(OC)c(C2=Nn3c(nnc3-c3ccncc3)SC2)c1	2	0.063	.	.	0.18
c1ccc(-c2ccc(-c3ccccn3)nn2)nc1	7	-0.65	-8.7*	.	-0.29
Cc1cc2cc(CNC(=O)Cc3cccs3)ccc2n1C	10	0.91	-0.18	.	2.2
Cc1oc(-c2ccc3c(c2)OCCO3)cc1C(=O)O	-10	0.23	-6.2*	.	-1.5
Cc1csc(SCC(=O)c2cc(C)n(Cc3cccs3)c2C)n1	5	-1.3	-5.2*	.	0.48
Cc1snc(S(=O)(=O)Cc2ccccc2Cl)c1C#N	.	.	.	-50	.
Cc1cc(NC(=O)C2CCCCC2)n(-c2nc3ccccc3[nH]2)n1	.	.	.	26	.
CCCCc1ccc(-c2ccc(C)cc2O)nc1	19	1.2	-5.3*	-63	-1.2
O=C1c2cccnc2C(=O)N1Cc1ccc(F)cc1	-17	-0.021	-1.2*	.	0.1
COc1ccc(-c2noc(CCC(=O)Nc3nc4ccccc4s3)n2)cc1	-9	0.77*	0.22	.	-0.25
CS(=O)(=O)N(CC(=O)N1CCCC1)c1ccc(OCc2ccccc2)cc1	-4	-0.51	-0.21	78*	-1.2
O=C(Nc1nc2c(s1)CCCC2)C1COc2ccccc2O1 (centres undefined)	11	1	-6.9*	.	0.53
O=C(Cn1cnc2ccccc21)OCC(=O)N1CCCc2ccccc21	-9	-0.2	-0.16	.	-2.4*
CC(C)CC(=O)Nc1cccc(C(=O)Nc2ccccc2C(=O)O)c1	.	.	.	2	.
Cc1ccc2[nH]c3c(c2c1)CN(C(=O)CN1CCN(Cc2ccc4c(c2)OCO4)CC1)CC3	5	-1.6	-1.4	.	0.065
CCCCn1c(CN2CCN(c3cccc(Cl)c3)CC2)nc2c1c(=O)n(C)c(=O)n2C	2	-0.44	-2.9*	.	0.019
Cn1c(=O)c2c(nc(SCC(=O)NCc3ccc4c(c3)OCO4)n2Cc2ccc(Cl)cc2)n(C)c1=O	.	.	.	81*	.
SMILES	AP complement	M1 antagonist	D1 allo mod	mHtt clearance	M1 agonist
C#CC(C)(CC)NC(=O)Cn1nnc(-c2ccc(S(C)(=O)=O)cc2)n1 (centres undefined)	10	-0.32	0.023	-1	-1.2
CN1CCCc2cc(C=O)ccc21	.	.	.	-37	.
CSc1ccccc1-n1nnnc1SCC(=O)Nc1cc(C)ccc1C	.	.	.	23	.
COc1ccccc1N1CCN(C/C(C)=C/c2ccccc2)CC1	22	-1.2	-3.6*	.	-1.1
Cc1noc(NS(=O)(=O)c2ccc(NC(=O)Nc3ccc(Cl)c(Cl)c3)cc2)c1C	-20	0.84	-2.6	-6	0.15
O=S(=O)(NCCSc1nnc(-c2ccco2)n1-c1ccccc1)c1ccccc1	-5	0.74	11*	-27	1.2
Nc1nc(Nc2ccccc2)nc2ccccc12	2	-0.81	-5.6*	32	0.084
CN(c1ccccc1)S(=O)(=O)c1ccc(C(=O)OCC(=O)N2CCOCC2)cc1	14	-0.078	-0.09	.	-0.0032
CCCn1c(SCc2cc(=O)[nH]c3ccccc23)nc2c1c(=O)n(C)c(=O)n2C	12	0.32	6*	.	0.2
Cc1ccc(OCC(=O)N2CCC(N3CCCCCC3)CC2)cc1	.	0.75	0.014	-26	0.026
Cc1ccccc1CS(=O)(=O)CCC(=O)NCCN1CCN(c2cccc(Cl)c2)CC1	9	-0.31	-3.6*	-14	0.15
